Source: PubChem
This is a sample that favours compounds with a hit; in the whole collection about 1.9% have one here.
Runt-CBFb FRET = inhibitors of human RUNX1 Runt domain binding to CBFb. inhibition, % at 20 µM. Q01196+Q13951. AID 1496. Cerulean-Runt/Venus-CBFb FRET ratio 530/480, 1 h. actives 0.46% (n = 220,000);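 active means inhibition over about 50% at 20 µM in the single-dose screen, limit read from the data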;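 further: 0% = DMSO wells and 100% = excess unlabeled CBFb competitor control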
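test system = Cerulean-tagged RUNX1 Runt domain (FRET donor) fusion protein | reagent = Venus-CBFb binding partner, 100 nM | incubation = protein complex preformed 1 h, compound exposure 1 h, room temperature, dark | detection = FRET fluorescence | read-out basis = loss of energy transfer signal | controls = 5 µM unlabeled CBFb as full-inhibition high control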
CaV13 ICDI inh = Disruptors of the CACNA1D IQ motif to Ca2+-dependent inactivation inhibitor domain association, primary screening, Förster resonance energy transfer in intact living …; actives 0.098% (n = 340,000); inhibition, % at 12.3 µM; HEK cells, CFP/YFP FRET ICDI-IQ, plate reader, 10 min; percent FRET-ratio fall versus neutral wells; AID 743397;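 active means mean replicate inhibition of at least 30% and at least 1% of replicates passing that level; inconclusive means only one of the two criteria is met; inactive means neither criterion is met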;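 further: 0% = median of the neutral control wells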
HDAC3 inhib = inhibitors of human histone deacetylase 3; actives 0.15% (n = 320,000); O15379; recombinant HDAC3, fluorogenic peptide/trypsin coupled, fluorescence; inhibition, % at 8.3 µM; in the data active means inhibition above about 26%, passing the limit was not always enough; inconclusive means no clear call, values can overlap the other calls
LANA-H2B inh = blocks KSHV LANA binding to histone H2A/H2B; cell-free LANA-H2A/H2B peptide, fluorescence polarization; inhibition, % (no concentration beside the values); actives 0.6% (n = 320,000); in the data active means inhibition mostly above about 10%, no sharp cut-off; inactive means mostly below about 6.7%
RanGTP-Imp inh = inhibitors of RanGTP-importin-beta interaction, primary screen, biochemical, FRET, CFP-Ran, YFP-importin-beta, homogeneous; actives 1.1% (n = 300,000); cell-free CFP-Ran/YFP-importin-beta FRET ratio; inhibition, % (concentration not given with the values);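 active means more than half of the replicate wells show a fall in the fluorescence ratio signal beyond about 16%, limit read from the data, passing the limit was not always enough; inconclusive means exactly half of the replicate wells pass the set limit; inactive means fewer than half of replicates pass the limit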;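 further: 0% = DMSO wells and 100% = Ran loaded with GDP instead of GTP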
Runt-SMMHC FRET = inhibitors of human RUNX1 Runt domain binding to CBFb-SMMHC | Cerulean-Runt/Venus-CBFb-SMMHC FRET ratio 530/480, 1 h | Q01196+Q13951 | actives 0.74% (n = 220,000) | inhibition, % at 20 µM;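 active means mean inhibition across duplicate retests at 20 µM reaching about 50%, limit read from the data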;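 further: 0% = DMSO wells and 100% = wells with excess untagged CBFb-SMMHC; inhibitors lower the FRET ratio by blocking Runt binding to CBFb-SMMHC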
An asterisk follows results filed as active; u = inconclusive; x = no result given.

SMILES	Runt-CBFb FRET	CaV13 ICDI inh	HDAC3 inhib	LANA-H2B inh	RanGTP-Imp inh	Runt-SMMHC FRET
CCc1noc(C)c1C(=O)Nc1nc(-c2ccc(OC)cc2)cs1	x	-5	3	0	1	x
N=c1c(S(=O)(=O)c2ccc(Br)cc2)cc2c(=O)n3ccccc3nc2n1CCN1CCOCC1	x	-3	x	x	x	x
O=c1nc(-c2ccccc2)c2ccccc2[nH]1	1	x	-1	-4	-4	0
COc1ccc(CNC(=O)CN2C(=O)c3ccccc3C2=O)cc1	x	-5	x	2	2	x
COc1ccc(-c2nc(SCC(=O)NC3CCCCC3)n[nH]2)cc1	x	x	-3	76*	3	x
Cc1ccc(CN/C=C/C(=O)c2ccc(Br)cc2)cc1	-1	x	x	x	10	-2
COc1ccc([C@H]2CC(=O)C=C(c3ccccc3C(F)(F)F)C2)cc1	x	-5	-3	3	x	x
Cc1ccc(S(=O)(=O)CCC(=O)OCC(=O)NC2CCS(=O)(=O)C2)cc1 (stereo not given)	x	-4	2	25*	x	x
Cc1cccc(C)c1NC(=O)/C(C#N)=C/c1ccc(-c2ccc(C(=O)O)cc2)o1	x	-8	9	6	37*	x
O=S1(=O)N[C@H](Cc2ccccc2)COc2cc(N3CCN(Cc4ccccc4F)CC3)ccc21	x	-4	x	x	x	x
N#C/C(=C\c1c(N2CCCCC2)nc2ccccn2c1=O)S(=O)(=O)c1ccccc1	-15	-20	7	3	3	-21
COc1ccccc1N1CCN(C2CCC(C)CC2)CC1 (stereo not given)	x	50*	-9	-3	3	x
CCCNc1c(N)c(=O)oc2ccccc12	2	-8	u	8	3	0
Cc1noc(C)c1S(=O)(=O)N1CCN(c2ccc([N+](=O)[O-])cc2)CC1	x	-3	-1	15*	2	x
CC(=O)Oc1cccc(/C=C2\Sc3ccccc3C2=O)c1	-26	-16	4	14*	1	-40
Cc1c(Br)c(=O)oc2c(Br)c(O)ccc12	21	13	-87	1	3	86*
COc1ccc(-c2nn(CCC(=O)O)cc2/C=N/NC(N)=S)cc1	4	-4	x	19*	2	0
CCCn1cnc2cc(NCc3ccccc3O)ccc21	x	-4	-2	-3	-2	x
COc1cccc(N=Cc2nc(-c3ccccc3)oc2OC(C)=O)c1	2	-1	59*	3	-1	-6
COc1cc(C(=O)NCCNc2nc3ccc(C)cc3cc2C#N)cc(OC)c1OC	x	2	-4	-2	81*	x
COc1ccccc1N1C(=O)[C@@H]2C(C(=O)CN3C(=O)c4ccccc4C3=O)=NN[C@@H]2C1=O	1	-5	1	32*	0	0
O=C(O)c1ccccc1C1=Nc2ccc(O)cc2Oc2cc(O)ccc21	-6	-5	7	17*	-6	-14
CCOc1ccc(NS(=O)(=O)c2cc3c4c(c2)CCN4C(=O)CC3)cc1	x	-4	6	1	-3	x
COc1cc(-c2nc3cnccn3c2Nc2c(C)cccc2C)ccc1O	12	x	-3	-4	52*	18
CC(=O)N(C(C)=O)N1C(=O)c2cccc3c(N4CCOCC4)ccc(c23)C1=O	-93	-11	7	55*	2	-264
CCOc1ccc(S(=O)(=O)N2CCOCC2)cc1NC(=O)CN1C(=O)NC2(CCCCC2)C1=O	x	-5	-2	24*	x	x
Cc1ccc(CNC(=O)c2cc(=O)c3ccc(C)cc3o2)cc1	x	-14	1	0	0	x
